# ANO1 block: inhibitors of mouse TMEM16A calcium-activated chloride channel. HEK293 TMEM16A/YFP iodide influx fluorescence, ionomycin. normalized B-score (activity score, 25-100; higher = stronger inhibition) at 10 µM. 310,000 compounds, 1.2% hits. AID 588511;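 active = ratio plate-corrected score three or more library SD toward inhibition, starting fluorescence score within five deviations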;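 note: score derived from kinetic fluorescence span divided by baseline fluorescence per well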
# Target sequence (Q8BHY3 whole entry, looked up): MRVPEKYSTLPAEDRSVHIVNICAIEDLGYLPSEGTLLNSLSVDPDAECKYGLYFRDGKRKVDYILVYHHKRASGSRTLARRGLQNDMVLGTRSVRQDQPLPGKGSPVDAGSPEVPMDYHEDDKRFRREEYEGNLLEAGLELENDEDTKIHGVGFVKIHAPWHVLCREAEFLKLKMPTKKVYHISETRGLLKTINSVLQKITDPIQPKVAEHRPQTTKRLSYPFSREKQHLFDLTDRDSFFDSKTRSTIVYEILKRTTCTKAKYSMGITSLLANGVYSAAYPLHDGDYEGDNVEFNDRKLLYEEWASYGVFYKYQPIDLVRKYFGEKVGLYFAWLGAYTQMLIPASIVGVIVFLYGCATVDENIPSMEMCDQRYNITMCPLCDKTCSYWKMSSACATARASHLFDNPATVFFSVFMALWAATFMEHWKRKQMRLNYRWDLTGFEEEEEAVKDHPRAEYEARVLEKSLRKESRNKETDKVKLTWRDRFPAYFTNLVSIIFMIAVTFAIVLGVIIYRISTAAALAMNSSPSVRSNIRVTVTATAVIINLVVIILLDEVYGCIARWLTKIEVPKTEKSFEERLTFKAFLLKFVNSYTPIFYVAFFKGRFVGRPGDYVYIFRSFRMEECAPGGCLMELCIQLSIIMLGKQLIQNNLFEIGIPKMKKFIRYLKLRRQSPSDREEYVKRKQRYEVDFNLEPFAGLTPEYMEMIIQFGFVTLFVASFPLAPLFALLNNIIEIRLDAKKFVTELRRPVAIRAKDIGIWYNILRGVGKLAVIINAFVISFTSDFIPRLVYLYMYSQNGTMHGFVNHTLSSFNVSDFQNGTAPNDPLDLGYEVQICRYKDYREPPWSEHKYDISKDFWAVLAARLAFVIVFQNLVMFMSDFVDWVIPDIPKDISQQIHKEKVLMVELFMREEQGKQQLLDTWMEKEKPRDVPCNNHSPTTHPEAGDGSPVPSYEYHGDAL
# CHOP inhibitor: inhibitors of CHOP induction in ER stress response | inhibition, % at 10 µM | CHO-K1 CHOP-promoter luciferase, tunicamycin-induced, 15-18 h | 220,000 compounds, 3.8% hits;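 active = compounds that reduced the stress-induced luciferase reporter signal by more than about 70% of percent inhibition, limit read from the data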;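 note: 0% = tunicamycin plus vehicle and 100% = wells without tunicamycin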
# TMEM16A act: activates or potentiates the mouse TMEM16A chloride channel. HEK293 TMEM16A/YFP-H148Q/I152L, iodide quench fluorescence; active compounds read low. B-score at 10 µM. 340,000 compounds, 0.3% hits;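 active = fluorescence-ratio B-score plate-corrected deviation score at least 3 library SD below zero, with starting fluorescence score within 5 deviations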;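 note: channel opened by trigger with iodide after compound preincubation; score built on the fluorescence ratio of max minus min over baseline; more negative score means more quench and so TMEM16A activation or potentiation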
# XBP1 UPR activ: activators of adaptive arm of unfolded protein response (XBP1) | CHO-XBP1 luciferase reporter, IRE1-XBP1 UPR activation, luminescence; percent of tunicamycin response, DMSO as zero | activation, % at 20 µM | 330,000 compounds, 0.33% hits;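 active = versus positive control, 20 µM dose yields 30% or more activation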;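 note: 100% = tunicamycin at 10 µg/mL and 0% = DMSO only wells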
#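 Material – CHO cell line with stable XBP1 luciferase reporter · Buffer or medium – F12 plus 10% FBS · Compound – single point, 20 µM final compound, 1% DMSO · Schedule – 16-18 h cell attachment at 37 °C, then 6 h compound exposure · Signal – Steady-Glo luminescence read · Benchmarks – high control tunicamycin 10 µg/mL final, low control DMSO vehicle only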
# Hep lipid drop: modulators of hepatic lipid droplet formation; AML12 mouse hepatocytes, oleate lipid droplets, BODIPY imaging; inhibition, % at 6.5 µM; 240,000 compounds, 0.4% hits; AID 1656;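 active = lipid droplet intensity inhibited by at least 50%, with more than 500 cells counted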
#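 Assay system: AML12 mouse liver cells | Compound dosing: One dose, 6.5 µM compound | Read-out basis: Droplet intensity reduction, % inhibition | Measured by: Fluorescence imaging, 20x objective, two fields per well | Schedule: Overnight treatment with compound plus oleate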
# CHOP UPR activ: activators of apoptotic arm of unfolded protein response (CHOP); CHO-CHOP luciferase reporter, UPR activation, luminescence; percent of tunicamycin response over DMSO baseline; activation, % at 10 µM; 330,000 compounds, 0.34% hits; AID 449763;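 active = at 10 µM dose, activation of 40% or more, normalized to positive control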;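 note: 100% = tunicamycin at 10 µg/mL and 0% = DMSO alone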
#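 System: CHO-CHOP luciferase reporter cell line; amount: 500 cells/well; buffer or medium: F12 medium containing 10% fetal bovine serum; incubation: 6 h compound exposure at 37 °C after overnight seeding; measured by: luciferase luminescence after 10 min with Steady-Glo reagent; evaluation: % reporter activation, DMSO baseline versus tunicamycin full activation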
# Hep lipid conf: confirmation of inhibitors of hepatic lipid droplet formation. shares compounds with Hep lipid drop. inhibition, % at 5.2 µM. 870 compounds, 65% hits. AML12 mouse hepatocytes, BODIPY lipid droplet imaging; droplets induced with 100 µM oleic acid;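 active = inhibition of lipid droplet metric at least 50%, with more than 300 cells in each of four replicates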;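 note: plate controls were DMSO with oleic acid for no effect and 5 µM Triacsin-C for full effect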
# AML12 cytotox: AML12 hepatocyte cytotoxicity (counter-screen). shares compounds with Hep lipid drop. AML12 mouse hepatocytes, DAPI nuclear morphology cytotoxicity imaging; active compounds read high; cells fed 100 µM oleate overnight. z-score at 5 µM. 870 compounds, 3% hits. AID 463200; in the data active = z-score above about 6.3;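 note: compound exposure lasted overnight at 37 °C before fixation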
# AML12 tox ATP: confirmation of cytotoxicity in AML12 mouse hepatocytes. AML12 mouse hepatocyte viability, ATP luminescence; cells loaded with 100 µM oleic acid. 530 tested, under 10 active. cytotoxicity, % at 50 µM. shares compounds with Hep lipid drop;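 active = cytotoxicity above 50% in each of four replicates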;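 note: compound exposure lasted overnight at 37 °C before the ATP read; 0% = DMSO-treated cells and 100% = wells with no cells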
# An asterisk follows results filed as active; i = inactive; · = no result shown. Only some compounds are listed: those with a hit (about 4.2% of all), similar ones and a draw of the others.
SMILES,ANO1 block,CHOP inhibitor,TMEM16A act,XBP1 UPR activ,Hep lipid drop,CHOP UPR activ,Hep lipid conf,AML12 cytotox,others
COc1ccc(NC(=O)CS(=O)(=O)Cc2nc(-c3ccc(C)cc3)oc2C)cc1,i,·,i,-1.9,8.6,-0.4,·,·,
CCOC(=O)c1cnn(-c2cc(C)cc(C)c2)c1N,i,3.6,i,-3.3,-5.3,0.7,·,·,
N#Cc1ccccc1NS(=O)(=O)c1cc2c3c(c1)CCN3C(=O)CC2,i,·,i,2.0,·,-2.0,·,·,
CCNC(=S)N1CCc2cc(OC)c(OC)cc2C1COc1ccc(F)cc1 (stereo not given),i,6.2,i,2.3,60.2*,0.0,96.9*,-0.00567,AML12 tox ATP=3.2
CCOc1ccc(-n2c(SCC(=O)Nc3ccc(CC)cc3)nc3n[nH]c(C)c3c2=N)cc1,i,26.8,-6.44*,-0.8,51.0*,-2.3,3.5,-0.827,
COc1ccc2nc(NC(=O)CSc3nnnn3C)sc2c1,i,0.1,i,8.5,1.8,4.3,·,·,
O=C(c1ccc(S(=O)(=O)Nc2ccccc2F)cc1)N1CCN(c2ccccc2O)CC1,i,·,i,-1.7,·,-0.4,·,·,
CC1(C)CC(=O)c2c(O)cc(OCC(=O)N3CCN(c4ccc(F)cc4)CC3)cc2O1,i,·,i,-0.4,-18.2,0.9,·,·,
COc1ccc(C(C(=O)NC(C)(C)C)N(Cc2cccs2)C(=O)CCC(=O)Nc2cc(C)on2)cc1 (stereo not given),i,-16.2,i,-1.9,106.6*,-1.8,87.8*,-0.525,AML12 tox ATP=7.5
CCOC(=O)c1cc(C)n(Cc2ccc(OCC)c(OC)c2)c1C,i,0.7,i,-2.3,-12.6,1.6,·,·,
O=C(NCCC(=O)N1CCN(C(=O)c2ccco2)CC1)c1ccc(Br)cc1,i,·,i,-2.8,·,-2.9,·,·,
Cc1c(C(=O)O)sc2nc3n(c(=O)c12)CCC(C)CC3 (stereo not given),i,-20.7,i,-4.0,93.4*,-0.6,26.6,-0.372,
CCC(C(=O)NCCc1ccccc1OC)n1nc(C)c2c(C)n(-c3ccccc3)nc2c1=O (stereo not given),i,·,i,-4.2,57.3*,0.0,82.3*,-0.723,AML12 tox ATP=13.8
CSc1nc2ccccc2n1CC(=O)Nc1c(C)cccc1C,i,7.8,i,-5.2,54.7*,-0.9,50.1,0.0469,
COc1ccc(CCNC(=O)Cc2cccc(C(F)(F)F)c2)cc1OC,i,·,i,-1.5,63.5*,1.7,83.8*,-1.32,AML12 tox ATP=12.2
CSc1ccccc1NC(=O)C1=CC(c2cccs2)=NS(=O)(=O)N1C,i,·,i,-0.7,73.7*,1.2,104.8*,0.14,AML12 tox ATP=13.8
CCC(C)(C)NC(=O)C(c1ccc(OC)cc1)N(CC1CCCO1)C(=O)CCC(=O)Nc1cc(C)on1 (stereo not given),i,-9.5,i,-2.6,78.9*,-1.9,90.8*,-0.481,AML12 tox ATP=11.4
Cc1cc2c(cc1S(=O)(=O)Nc1cccc(C)c1C)n(C)c(=O)c(=O)n2C,i,·,i,-2.9,54.1*,-0.8,66.0,-0.537,
CCN(CCO)c1nc(N2CCCCC2)c2cnn(C)c2n1,i,·,i,-3.0,24.1,0.5,·,·,
CCOc1ccccc1NC(=O)CSCC(=O)Nc1ccccc1,i,8.9,i,-1.3,57.3*,-0.2,96.0*,1.44,AML12 tox ATP=2.4
CCOC(=O)N1N=C(c2ccc(C)cc2)CC1(O)C(F)(F)F (stereo not given),i,11.2,i,-4.5,35.9,0.5,·,·,
O=C(NCc1ccco1)c1ccc(Cn2c(=O)c3ccccc3n(Cc3ccc(Cl)cc3)c2=O)cc1,i,22.7,i,-1.8,55.9*,1.0,47.9,-0.475,
COc1ccccc1Nc1ccc(NC(=O)c2cccc([N+](=O)[O-])c2C)cc1,i,·,i,1.2,97.1*,3.6,99.1*,1.66,AML12 tox ATP=9.6
CN(C)Cc1ccc(O)c(CCc2ccccc2)n1,i,-13.2,i,-0.2,51.6*,-0.2,-1.7,0.215,
COc1ccc(CCNC(=O)c2cc3c(F)cccc3s2)cc1OC,i,·,i,-0.5,76.9*,-0.2,73.6*,-0.2,AML12 tox ATP=2.5
SMILES,ANO1 block,CHOP inhibitor,TMEM16A act,XBP1 UPR activ,Hep lipid drop,CHOP UPR activ,Hep lipid conf,AML12 cytotox,others
CCc1nnc(NC(=O)CN2CCN(Cc3ccc(F)cc3)CC2)s1,i,·,i,-5.4,8.8,-1.9,·,·,
COc1ccc(CCNC(=O)CN2C(=O)c3cccc4cccc(c34)C2=O)cc1OC,i,5.5,i,2.3,55.5*,-1.2,92.3*,-0.0143,AML12 tox ATP=4.0
O=C(O)CSc1nnc(Cn2c(=O)sc3ccccc32)n1-c1cccc(Cl)c1,i,1.8,i,-2.3,·,-0.3,·,·,
CC1(c2nnc(Cc3ccccc3)o2)CC(c2c(Cl)cccc2Cl)=NO1 (stereo not given),i,·,i,-1.3,·,0.9,·,·,
Cc1ccccc1C(=O)NC1CCN(Cc2nnnn2C2CCCC2)CC1,i,-14.5,i,1.8,63.3*,-2.3,30.7,-0.191,
Cc1ccc(S(=O)(=O)Nc2ccccc2F)cc1C(=O)OC(C)C(=O)N1CCOCC1 (stereo not given),i,·,i,-0.4,·,-1.4,·,·,
COc1ccc(C(=O)Oc2c(CN3CCOCC3)cc(Cl)c3cccnc23)cc1,i,-6.7,i,-0.9,-11.6,0.4,·,·,
OC[C@H]1O[C@@H](n2cnc3c(NCCc4ccccc4)ncnc32)C(O)[C@H]1O (stereo not given in full),·,-1.9,·,·,·,·,·,·,
COc1ccccc1-c1c(-c2ccc(OCC(=O)NN)cc2O)n[nH]c1C(F)(F)F,i,-1.8,i,-1.6,-4.8,0.2,·,·,
O=C(COc1ccc(-c2nnco2)cc1)Nc1ccc(C(F)(F)F)cc1,i,·,i,0.8,·,0.8,·,·,
NC(=O)CC(NC(=O)Cc1cccc2ccccc12)c1ccc(N2CCN(c3ccc(F)cc3)CC2)c([N+](=O)[O-])c1 (stereo not given),i,94.3*,i,-2.0,53.1*,-1.2,18.4,-0.637,
CC(=O)Nc1c(Cl)c2c(c(Cl)c1Br)-c1ccc(Cl)cc1C2,·,·,i,·,·,·,·,·,
Cc1ccc(S(=O)(=O)Nc2nc3ccccc3nc2NCc2ccco2)cc1,i,10.1,i,0.4,-16.0,29.7,·,·,
O=C(C1CC1)N1N=C(C2CCCCC2)CC1(O)C(F)(F)F (stereo not given),i,14.6,i,-3.5,19.8,-1.3,·,·,
